Assay results from ChEMBL document CHEMBL2010734, “A thiopyranchromenone and other chromone derivatives from an Endolichenic fungus, Preussia africana” (J Nat Prod, 2012).
Active and inactive are the calls of the source. No cut-off for these calls is given here.

Experiments:
Assay type in all cases: functional, cell-based
A549 [1] = assay: Cytotoxicity against human A549 cells at 20 ug/ml after 48 hrs by MTS assay
Summary of the method: (§1)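 Cells seeded at (2−5) × 10^3 per well depending on growth rate, attached overnight, then medium replaced with medium containing test compound (serial dilutions from 100 mM DMSO stock) or 0.1% DMSO vehicle; cisplatin as positive control. Incubated 48 h at 37 °C, humidified 5% CO2. MTS added, 90 min at 37 °C in the dark, proliferation read. Triplicate.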

MCF7 [2] = assay: Cytotoxicity against human MCF7 cells at 20 ug/ml after 48 hrs by MTS assay; summary of the method: as §1
HCT-116 [3] = assay: Cytotoxicity against human HCT116 cells at 20 ug/ml after 48 hrs by MTS assay; summary of the method: as §1
HeLa [4] = assay: Cytotoxicity against human HeLa cells at 20 ug/ml after 48 hrs by MTS assay; summary of the method: as §1
A549 [5] = assay: Cytotoxicity against human A549 cells after 48 hrs by MTS assay; conditions: A549, 48 h
Summary of the method: (§2)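 MTS assay in triplicate. Cells seeded at (2−5) × 10³ per well, with the number set by growth rate, and allowed to attach overnight. Medium then replaced with medium containing 0.1% DMSO or serial dilutions of compounds made from 100 mM DMSO stocks. Cisplatin served as positive control. Incubation 48 h at 37 °C in humidified 5% CO2. MTS added, then 90 min at 37 °C in the dark. IC50 derived.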

HeLa [6] = assay: Cytotoxicity against human HeLa cells after 48 hrs by MTS assay; summary of the method: as §2
MCF7 [7] = assay: Cytotoxicity against human MCF7 cells after 48 hrs by MTS assay; conditions: MCF7, 48 h; summary of the method: as §1
HCT-116 [8] = assay: Cytotoxicity against human HCT116 cells after 48 hrs by MTS assay; conditions: HCT-116, 48 h; summary of the method: as §2

Structure (SMILES)	Activity (A549 [1])	Activity (MCF7 [2])	Activity (HCT-116 [3])	Activity (HeLa [4])	IC50 (A549 [5])	IC50 (HeLa [6])	IC50 (MCF7 [7])	IC50 (HCT-116 [8])
COC(=O)[C@H]1c2c(oc3cccc(O)c3c2=O)C[C@](C)(O)[C@H]1O	inactive	inactive	inactive	inactive				
COC1=CC(=O)c2c(O)cc(OC)c3c2[C@]1(O)COC3=O [PREUSSOCHROMONE C]					5.75 µM	30 µM	41.2 µM	15.1 µM
COC(=O)[C@]1(O)[C@@H](O)[C@H](C)[C@H]2Oc3cccc(O)c3C(=O)[C@@H]21	inactive	inactive	inactive	inactive				
COC(=O)[C@]1(O)[C@H](O)[C@H](C)[C@H]2Oc3cccc(O)c3C(=O)[C@H]21	inactive	inactive	inactive	inactive				
COC(=O)[C@]1(O)C(=O)[C@H](C)[C@H]2Oc3cccc(O)c3C(=O)[C@@H]21	inactive	inactive	inactive	inactive				
COC(=O)[C@@]1(O)c2c(oc3cccc(O)c3c2=O)S[C@@H](C)[C@H]1O [PREUSSOCHROMONE A]					8.34 µM	25.5 µM		25.9 µM
